EBI2 block – blocks human EBI2 receptor beta-arrestin signaling; EBI2 beta-arrestin recruitment, luminescence, 7a,25-OHC stimulated; 0.81% of 360,000 active; inhibition, % at 5 µM; AID 651636; P32249; in the data active = inhibition above about 38%;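 also: enzyme fragment complementation signal reports receptor beta-arrestin coupling in cells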
Target sequence (P32249 whole entry, looked up, the tested form may be a part): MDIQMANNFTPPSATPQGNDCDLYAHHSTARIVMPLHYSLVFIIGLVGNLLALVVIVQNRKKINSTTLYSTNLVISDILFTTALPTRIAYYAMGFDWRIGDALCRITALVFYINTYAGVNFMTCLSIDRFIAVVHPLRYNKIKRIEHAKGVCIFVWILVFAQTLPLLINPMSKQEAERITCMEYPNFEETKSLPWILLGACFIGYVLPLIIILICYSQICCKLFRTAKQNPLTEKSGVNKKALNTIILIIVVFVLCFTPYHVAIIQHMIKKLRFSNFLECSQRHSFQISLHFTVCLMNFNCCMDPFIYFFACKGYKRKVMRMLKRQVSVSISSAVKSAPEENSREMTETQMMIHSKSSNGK
Granule exo inh – lytic granule exocytosis inhibition. TALL-104 LAMP-1 surface exposure, flow cytometry; cells stimulated with thapsigargin and PMA. inhibition, % at 10 µM. 0.66% of 360,000 active. AID 651702;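 active = inhibition above about 55%, limit read from the data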
Myeloid diff 2 – compounds promoting myeloid differentiation. AID 624256. 1% of 360,000 active. calls only at 10 µM. ER-HoxA9 myeloid progenitors, lysozyme-GFP differentiation, flow cytometry;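 active = normalized GFP-positive differentiation at or above the plate's own cutoff, the solvent-only control mean plus 3 SD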;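 also: cells exposed to compound for four days before flow analysis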
MC4R antag cAMP – human MC4R antagonism in cAMP assay | P32245 | MC4R-expressing cells, MTII-stimulated cAMP, LANCE TR-FRET | inhibition, % at 6.5 µM | 0.48% of 360,000 active;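 active = inhibition above its plate's cutoff, the mean of tested wells on that plate plus 3 SD, cut at about 29% in these data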
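Material – human MC4R-expressing U2OS cells · Repeats – no replicates · Detection – TR-FRET with Eu-cAMP and labeled anti-cAMP, 671 nm · Times – compound 30 min, challenge 1 h, detection 1 h · Compound – single nominal compound dose of 6.5 µM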
MC4R barr agon – human MC4R agonism via beta-arrestin; U2OS MC4R beta-arrestin complementation, luminescence; percent of melanotan II response, DMSO zero; activation, % at 8.9 µM; 0.98% of 360,000 active;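 active = activation above a per-plate cutoff, the mean activation of sample wells on that plate plus 3 SD, cut at about 8% in these data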
Myeloid diff – myeloid differentiation induction | shares compounds with Myeloid diff 2 | ER-HoxA9 myeloid progenitors, GFP/Mac1 double-positive flow | calls only | 2% of 2,300 active;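 active = share of green or green-and-red cells above 9 and 9% in run 1 or 4 and 3% in run 2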
GFP autofluor – counter-screen for myeloid differentiation promoters: compound fluorescence. fluorescence response, % (concentration not given with the values). 7.4% of 2,300 active. ER-HoxA9 myeloid progenitors, no estrogen, GFP autofluorescence flow cytometry; vehicle wells 0%, positive control 100%. shares compounds with Myeloid diff 2;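 active = over 5% cells positive for green fluorescent reporter, or over 2% positive for both it and APC stain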
Numbers stand for hits; – = inactive; ? = inconclusive; · = no result shown; + = active, no number. A selection: hits, their analogues and other compounds. The true share with any hit is near 3.7%.

SMILES	EBI2 block	Granule exo inh	Myeloid diff 2	MC4R antag cAMP	MC4R barr agon	Myeloid diff	GFP autofluor
CC(C)c1ccc(/C=C(\c2nc3ccccc3[nH]2)S(=O)(=O)c2ccccc2)cc1	–	–	+	–	–	–	–
COc1cc(CCC(=O)N2CCN(S(=O)(=O)c3ccc(C)c(C)c3)CC2)cc(OC)c1OC	–	–	–	–	–	·	·
CN(Cc1ccccc1)C(=O)c1[nH]cnc1C(=O)NCCCCCNC(=O)OC(C)(C)C	–	–	+	–	–	–	–
CN(CC1CCCN(CCc2ccccc2F)C1)C(=O)c1cc2ccccc2o1 (stereo not given)	–	–	–	–	–	·	·
CC[C@]1(C(=O)OC)[C@H]2C(=O)N(C)C(=O)[C@H]2[C@H]2CN(C)C(=NC)N21	–	–	–	–	–	·	·
COC(=O)C(NC(=O)CCC(=O)N[C@@H](C(=O)OC)c1ccccc1)c1ccccc1 (stereo not given in full)	–	–	–	–	–	·	·
COc1ccc(N2C(=O)NC(NC(=O)C(C)(C)C)(C(F)(F)F)C2=O)cc1 (stereo not given)	–	–	–	–	–	·	·
Nc1c(Cl)ncnc1NCc1ccccc1	–	–	–	–	–	·	·
COC(=O)c1cc(NS(=O)(=O)c2ccc3c(c2)CCC(=O)N3)cc(C(=O)OC)c1	–	–	+	–	–	–	–
COc1ccc(NC(=O)CCCc2nc3ccccc3c(=O)[nH]2)cc1Cl	–	–	–	–	–	·	·
COc1ccc(C(=O)NCC2OCCc3ccccc32)cc1 (stereo not given)	–	–	–	–	–	·	·
N#C/C(=C/c1ccc(-c2ccc(S(N)(=O)=O)cc2)o1)C(=O)Nc1ccccc1	–	–	–	–	–	·	·
CCOc1ccccc1NC(=O)C(=O)N/N=C/c1cc(Br)ccc1O	–	–	?	–	–	·	·
O=C(c1ccccc1SCc1ccc(F)cc1)N1CCOCC1	–	–	–	–	–	·	·
CCOc1ccc(N(Cc2cc3cc(OC)ccc3[nH]c2=O)C(=O)C2CCCO2)cc1 (stereo not given)	–	–	+	–	–	–	–
COc1ccc(C(=O)NC(=S)Nc2cccc(S(=O)(=O)N3CCOCC3)c2)cc1	–	–	–	–	–	–	–
Clc1ccc(OCCCNCc2ccccc2)c(Br)c1	–	–	–	–	–	·	·
O=S(=O)(Nc1ccc(S(=O)(=O)Nc2ccccc2)cc1)c1ccccc1	–	–	–	–	–	·	·
CSCCC(NC(=O)c1ccccc1)C(=O)NCCCn1nc(C)cc1C (stereo not given)	–	–	–	–	–	·	·
CCN1/C(=N\N)c2cccc3cccc1c23	–	95.3	+	–	–	–	94.1
COC(=O)c1cc(NC(=O)CN2CCc3cc4c(cc3C2)OCCCO4)cc(C(=O)OC)c1	–	–	–	–	–	–	–
CCCCNc1c(-c2ccc(SC(C)CC)c(OC)c2)nc2ccc(Cl)cn12 (stereo not given)	–	–	–	–	–	·	·
Cc1ccc(NC(=O)CCC(=O)c2cccs2)c(Br)c1	–	–	–	–	–	·	·
CC(=O)N1CC=C2C(C#N)=C(N)C(C#N)(C#N)C(CCc3ccccc3)C2C1 (stereo not given)	–	–	+	–	–	–	–
COc1cccc(NC(=O)CSc2nnc(-c3ccco3)c(-c3ccco3)n2)c1	–	–	+	–	–	–	–
SMILES	EBI2 block	Granule exo inh	Myeloid diff 2	MC4R antag cAMP	MC4R barr agon	Myeloid diff	GFP autofluor
COC(=O)C1C(=O)c2c([nH]c(C(=O)OCC3CCCO3)c2C)CC1C (stereo not given)	–	–	–	–	–	–	–
CNC(=O)CSc1nnc(SCCC(=O)O)s1	–	–	–	–	–	·	·
CCC/C=C/c1ccc(CN2C(C(C)C)C(=O)N(Cc3cn(Cc4ccco4)nn3)CCS2(=O)=O)cc1 (stereo not given)	–	–	–	–	–	·	·
CC(C)C(C(=O)NCc1ccccc1)N1CCN(C(=O)C2CCCO2)CC1 (stereo not given)	–	–	–	·	·	·	·
Cc1nc(SCC(=O)NCC2CCCO2)c2cc(-c3ccccc3)sc2n1 (stereo not given)	–	–	–	–	–	–	–
CCN(CC)CCNC(=O)c1cc2c(-c3ccc(Cl)cc3)nn(C)c2s1	–	–	+	–	–	–	–
Cc1ccc(C)c(NC(=O)C2(C)CCCN2C(=O)C(C)C)c1 (stereo not given)	–	–	–	–	–	·	·
COc1cccc(/C=C/C(=O)OCC(=O)N2CCN(S(=O)(=O)c3ccc(Cl)cc3)CC2)c1	–	–	–	–	–	·	·
CC(C)C(=O)Nc1cc2c3c(c1)CCC(=O)N3CCC2	–	–	–	–	–	·	·
O=C1CCC/C(=N/NC(=O)c2sc3ccccc3c2Cl)C1	–	–	–	–	–	–	–
CCOC(=O)c1c(C)c(C(=O)Nc2cc(OC)ccc2OC)c(C)n1CC	–	–	+	–	–	–	–
CC1C(=O)N(Cc2cn(CCC3OCCCO3)nn2)CCS(=O)(=O)N1Cc1ccc(-c2ccccc2)cc1 (stereo not given)	–	–	+	–	–	–	–
N#Cc1ccsc1NC(=O)C1CC(=O)N(Cc2ccccc2)C1 (stereo not given)	–	–	–	–	–	–	–
O=C(CCCN1C(=O)C(=Cc2ccc3c(c2)OCO3)SC1=S)Nc1ccc(C(=O)O)c(O)c1	–	–	–	–	–	–	–
CCc1nonc1NC(=O)COc1ccc(Cl)c(C)c1	–	–	–	–	–	–	–
CCNCCNC(=O)c1c(O)c2cccc3c2n(c1=O)CCC3	–	–	–	–	–	–	–
Nc1ccc(-c2nnnn2-c2ccc(N)cc2)cc1	–	–	–	–	–	·	·
COc1ccc(/C=C/C(=O)NCCC(=O)N2CCCN(C)CC2)cc1	–	–	–	–	–	–	–
Cc1ccc2cc(C#N)c(SCC(=O)NCC3CCCO3)nc2c1 (stereo not given)	–	–	–	–	–	–	–
COc1ccc(/C=C(\C#N)C(=O)N=CN(C)C)cc1	–	–	–	–	–	·	·
COCCNC(=O)C1CCCN(Cc2cccc(C(F)(F)F)c2)CC1 (stereo not given)	–	–	–	–	–	·	·
O=C(CSC1=Nc2ccccc2C2CC=NN12)Nc1ccc2c(c1)OCO2 (stereo not given)	–	–	–	–	–	·	·
CCOc1ccccc1NC(=O)c1ccccc1-c1nc(-c2ccccc2)no1	–	–	+	–	–	–	–
CC(=O)c1c(O)cc(=O)n(-c2ccccc2)c1-c1ccc(C)cc1	–	–	–	–	–	–	–
Cc1ccc(C(=O)Nc2ccc(S(=O)(=O)Nc3cnc4ccccc4n3)cc2)cc1	–	–	–	–	–	·	·
